Source: ChEMBL document CHEMBL3132837, “VUT-MK142 : a new cardiomyogenic small molecule promoting the differentiation of pre-cardiac mesoderm into cardiomyocytes” (2013)
Activity calls are given as the source filed them. The rule behind the calls is not given here.

How the values were obtained:
[1] = Cardiomyogenesis in mouse cardiovascular progenitor cells assessed as upregulation of Mesp1 gene expression at 1 uM by RT-PCR analysis; format: functional
Mus musculus [2] = organism: Mus musculus; test: Cardiomyogenesis in mouse cardiovascular progenitor cells assessed as formation of cardiac bodies at 1 uM compound by phase contrast microscopy relative to control; settings: Heart
Mus musculus [3] = organism: Mus musculus; test: Cardiomyogenesis in mouse cardiovascular progenitor cells assessed as formation of cardiac bodies at 1 uM compound treated on day 0 to day 5 of myocardial differentiation commitment by phase contrast microscopy relative to control; format: functional; settings: Heart
Procedure, shortened: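 A5 CVPCs from newborn mouse hearts, grown in M15 on inactivated SNL76/7 feeders, aggregated into cardiac bodies in hanging drops (900 ± 50 cells per drop, 4.5 days), then plated on gelatine. Compound 1 μM or 0.005% DMSO present days 0–5. Beating CBs scored by microscopy for at least 20 days, 80 CBs per experiment, normalised daily to DMSO control.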

P19 [4] = test: Cardiomyogenic activity in mouse P19 cells assessed as upregulation of Nkx2.5 gene expression at 1 uM after 7 days by luciferase reporter assay relative to control; format: functional
Procedure, shortened: (§1)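 Nkx2.5 promoter firefly luciferase plasmid (pGL3b backbone) co-transfected with Renilla control one day before treatment. P19 cells treated in MEM-alpha/5% FBS induction medium; C2C12 cells treated in 2% horse serum differentiation medium. Compound 1 μM or 0.005% DMSO for 7 days, media refreshed twice. Dual-luciferase activity expressed as fold over DMSO control; paired two-tailed t-test on raw data.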

[5] = Cardiomyogenesis in mouse cardiovascular progenitor cells assessed as upregulation of Gata4 gene expression at 1 uM by RT-PCR analysis; format: functional
[6] = Cardiomyogenesis in mouse cardiovascular progenitor cells assessed as upregulation of Eomes gene expression at 1 uM by RT-PCR analysis; format: functional
C2C12 [7] = test: Cardiomyogenic activity in mouse C2C12 cells assessed as upregulation of Nkx2.5 gene expression at 1 uM after 7 days by luciferase reporter assay relative to control; format: functional; procedure, shortened: as §1
[8] = Cardiomyogenesis in mouse cardiovascular progenitor cells assessed as upregulation of tropomyosin gene expression at 1 uM by RT-PCR analysis; format: functional
[9] = Cardiomyogenesis in mouse cardiovascular progenitor cells assessed as upregulation of brachyury gene expression at 1 uM by RT-PCR analysis; format: functional
[10] = Cardiomyogenesis in mouse cardiovascular progenitor cells assessed as upregulation of Mef2C gene expression at 1 uM by RT-PCR analysis; format: functional
P19 [11] = test: Cardiomyogenic activity in mouse P19 cells assessed as upregulation of ANF gene expression at 1 uM after 7 days by luciferase reporter assay relative to control; format: functional, cell-based
Procedure, shortened: (§2)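 P19 and C2C12 cells transiently transfected with rat ANF promoter firefly luciferase plasmid plus pRL-SV40 Renilla control one day before treatment. P19: 7 days in induction medium (MEM-alpha, 5% FBS). C2C12: 7 days in differentiation medium (2% horse serum), compound added at the switch. Compound 1 μM, DMSO 0.005% in all wells, media refreshed twice. Dual-luciferase read-out, Renilla-normalised, expressed relative to DMSO control; n=3–10 independent preparations; 10 nM retinoic acid in P19 as positive control.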

C2C12 [12] = test: Cardiomyogenic activity in mouse C2C12 cells assessed as upregulation of ANF gene expression at 1 uM after 7 days by luciferase reporter assay relative to control; format: functional, cell-based; procedure, shortened: as §2
[13] = Cardiomyogenesis in mouse cardiovascular progenitor cells assessed as upregulation of Nkx2.5 gene expression at 1 uM by RT-PCR analysis; format: functional
Mus musculus [14] = organism: Mus musculus; test: Cardiomyogenesis in mouse cardiovascular progenitor cells assessed as formation of cardiac bodies with beating at 1 uM compound treated on day 5 to day 13 of myocardial differentiation commitment measured on day 11 to 13 by phase contrast microscopy relative to control; format: functional; settings: Heart

With `COc1ccc(Nc2cc(NC3CCCCC3)ncn2)cc1` the Activity [1] was “inactive”, the Activity (Mus musculus [2]) was “Active” and the Activity (Mus musculus [3]) was “inactive”. The “fold change (FC)” value (P19 [4]) was 3.1, the Activity [5] was “inactive” and the Activity [6] was “inactive”. The “fold change (FC)” value (C2C12 [7]) was 2.2, the Activity [8] was “inactive” and the Activity [9] was “Active”. The Activity [10] was “Active”, the Activity (P19 [11]) was “Active” and the Activity (C2C12 [12]) was “Active”. For the same molecule, the Activity [13] was “Active” and the Activity (Mus musculus [14]) was “Active”.
With `COc1ccc(Nc2cc(NCCO)ncn2)cc1` the Activity (P19 [11]) was “Active” and the Activity (C2C12 [12]) was “Active”.
With `COc1ccc(Nc2nccc(NCCO)n2)cc1` [CARDIOGENOL C] the “fold change (FC)” value (P19 [4]) was 1.6, the “fold change (FC)” value (C2C12 [7]) was 1.4 and the Activity (P19 [11]) was “Active”. The Activity (C2C12 [12]) was “Active”.
For `CCNc1cc(Nc2ccc(OC)cc2)ncn1`, the Activity (C2C12 [12]) was “Active”.
In the case of `OCCNc1cccc(Nc2ccc(Oc3ccccc3)cc2)n1`, the Activity (P19 [11]) is reported as “inactive” and the Activity (C2C12 [12]) is reported as “inactive”.
With `CNc1cc(Nc2ccc(OC)cc2)ncn1` the Activity (Mus musculus [2]) was “inactive”, the Activity (Mus musculus [3]) was “inactive” and the Activity (P19 [11]) was “inactive”. For the same molecule, the Activity (C2C12 [12]) was “inactive”.
With `COc1ccc(Nc2cccc(NCCO)n2)cc1` the Activity (P19 [11]) was “Active” and the Activity (C2C12 [12]) was “Active”.
